Test results from ChEMBL document CHEMBL4385626, “SAR optimization studies on modified salicylamides as a potential treatment for acute myeloid leukemia through inhibition of the CREB pathway” (Bioorg Med Chem Lett, 2019).
pIC50: −log10 of the molar value.

Columns and labels:
KG-1 = experiment: Cytotoxicity against human KG1 cells incubated for 3 days by CellTiter-Glo luminescent assay; format: functional, cell-based; settings: KG-1, 72 h
How it was run: (§1)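 CellTiter-Glo viability read-out on leukemia cell lines. IC50 reported as the average of triplicates.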

HL-60 = experiment: Cytotoxicity against human HL60 cells incubated for 3 days by CellTiter-Glo luminescent assay; format: functional, cell-based; settings: HL-60, 72 h; how it was run: as §1

Q: With `O=C(Nc1ccccc1)c1cc(F)ccc1O` as the compound, how does the pIC50 (KG-1) read?
A: < 5.00

Q: What about the pIC50 (HL-60) of the same compound?
A: < 5.00

Q: What does the source list for `N#Cc1ccc(NC(=O)c2ccc(Cl)cc2O)cc1`?
A: pIC50 (KG-1): 5.72; pIC50 (HL-60): 5.89

Q: With `N#Cc1ccc2nc(-c3ccccc3O)[nH]c2c1` as the compound, how does the pIC50 (KG-1) read?
A: < 5.00

Q: And the pIC50 (HL-60)?
A: < 5.00

Q: With `N#Cc1ccc(NC(=O)c2cccc3cc[nH]c23)cc1` as the compound, how does the pIC50 (KG-1) read?
A: < 5.00

Q: What about the pIC50 (HL-60) of the same compound?
A: < 5.00

Q: With `N#Cc1ccc(NS(=O)(=O)c2cc(F)ccc2O)cc1` as the compound, how does the pIC50 (KG-1) read?
A: < 5.00

Q: And the pIC50 (HL-60)?
A: < 5.00

Q: `CN(C(=O)c1cc(F)ccc1O)c1ccc(C#N)cc1` was tested. Which pIC50 (KG-1) did it give?
A: < 5.00

Q: And the pIC50 (HL-60)?
A: < 5.00

Q: `CC(=O)Oc1cc2ccccc2cc1C(=O)Nc1ccc(C#N)cc1` was tested. Which pIC50 (KG-1) did it give?
A: 5.77

Q: And the pIC50 (HL-60)?
A: 5.77

Q: With `Cc1cccc(C(=O)Nc2ccc(C#N)cc2)c1O` as the compound, how does the pIC50 (KG-1) read?
A: 5.05

Q: And the pIC50 (HL-60)?
A: < 5.00

Q: What does the source list for `N#Cc1ccc(NC(=O)c2ccc3ccccc3c2O)cc1`?
A: pIC50 (KG-1): 5.57; pIC50 (HL-60): 5.47

Q: How did the pIC50 (KG-1) turn out when `N#Cc1ccc(NC(=O)c2ccc(-c3ccccc3)cc2O)cc1` was run?
A: 6.39

Q: What about the pIC50 (HL-60) of the same compound?
A: 6.15

Q: How did the pIC50 (KG-1) turn out when `N#Cc1ccc(NC(=O)c2ccc(-c3ccncc3)cc2O)cc1` was run?
A: 5.05

Q: What about the pIC50 (HL-60) of the same compound?
A: 5.15

Q: `COc1ccc(C(=O)Nc2ccc(C#N)cc2)c(O)c1` was tested. Which pIC50 (KG-1) did it give?
A: 5.27

Q: And the pIC50 (HL-60)?
A: 5.26

Q: `N#Cc1ccc(NC(=O)c2c(O)cccc2F)cc1` was tested. Which pIC50 (KG-1) did it give?
A: < 5.00

Q: And the pIC50 (HL-60)?
A: < 5.00

Q: How did the pIC50 (KG-1) turn out when `N#Cc1ccc(NC(=O)c2cc(-c3cccnc3)ccc2O)cc1` was run?
A: 5.08

Q: And the pIC50 (HL-60)?
A: 5.10

Q: Which results are given for `N#Cc1ccc(NC(=O)c2cc(Cc3ccccc3)ccc2O)cc1`?
A: pIC50 (KG-1): 5.71; pIC50 (HL-60): 5.76

Q: `N#Cc1cccc(NC(=O)c2cc(F)ccc2O)c1` was tested. Which pIC50 (KG-1) did it give?
A: 5.04

Q: And the pIC50 (HL-60)?
A: 5.11

Q: With `N#Cc1ccc(NC(=O)c2cc(Cl)c(-c3ccccc3)cc2O)cc1` as the compound, how does the pIC50 (KG-1) read?
A: 6.32

Q: And the pIC50 (HL-60)?
A: 6.28

Q: With `N#Cc1ccc(NC(=O)c2cc(Br)c(-c3ccccc3)cc2O)cc1` as the compound, how does the pIC50 (KG-1) read?
A: 6.07

Q: What about the pIC50 (HL-60) of the same compound?
A: 6.15

Q: Which results are given for `N#Cc1ccc(NC(=O)c2ccccc2O)cc1`?
A: pIC50 (KG-1): 5.27; pIC50 (HL-60): 5.34

Q: Which results are given for `N#Cc1ccc(NC(=O)c2ccc(Br)cc2O)cc1`?
A: pIC50 (KG-1): 5.84; pIC50 (HL-60): 5.92

Q: Which results are given for `Cc1cccc(O)c1C(=O)Nc1ccc(C#N)cc1`?
A: pIC50 (KG-1): 5.10; pIC50 (HL-60): 5.16

Q: `N#Cc1ccc(NC(=O)c2c(O)ccc3ccccc23)cc1` was tested. Which pIC50 (KG-1) did it give?
A: 5.42

Q: What about the pIC50 (HL-60) of the same compound?
A: 5.35

Q: What does the source list for `N#Cc1ccc(NC(=O)c2ccc(F)cc2O)cc1`?
A: pIC50 (KG-1): 5.50; pIC50 (HL-60): 5.86

Q: Which results are given for `Cc1ccc(C(=O)Nc2ccc(C#N)cc2)c(O)c1`?
A: pIC50 (KG-1): 5.59; pIC50 (HL-60): 5.62

Q: What does the source list for `N#Cc1ccc(NC(=O)c2ccc[nH]c2=O)cc1`?
A: pIC50 (KG-1): < 5.00; pIC50 (HL-60): < 5.00

Q: With `CS(=O)(=O)Nc1ccc(Cl)cc1C(=O)Nc1ccc(C#N)cc1` as the compound, how does the pIC50 (KG-1) read?
A: < 5.00

Q: What about the pIC50 (HL-60) of the same compound?
A: < 5.00

Q: How did the pIC50 (KG-1) turn out when `N#Cc1ccc(NC(=O)c2cc(-c3ccccc3)ccc2O)cc1` was run?
A: 5.89

Q: And the pIC50 (HL-60)?
A: 5.87

Q: Which results are given for `N#Cc1ccc(NC(=O)c2ccc(-c3cccnc3)cc2O)cc1`?
A: pIC50 (KG-1): 5.10; pIC50 (HL-60): 5.18

Q: With `N#Cc1ccc(NC(=O)c2cc(-c3ccncc3)ccc2O)cc1` as the compound, how does the pIC50 (KG-1) read?
A: 5.10

Q: And the pIC50 (HL-60)?
A: 5.27

Q: What does the source list for `N#Cc1ccc(CC(=O)c2cc(F)ccc2O)cc1`?
A: pIC50 (KG-1): < 5.00; pIC50 (HL-60): < 5.00

Q: Which results are given for `N#Cc1ccc(NC(=O)c2cccc(F)c2O)cc1`?
A: pIC50 (KG-1): 5.01; pIC50 (HL-60): 5.27

Q: `N#Cc1ccc(NC(=O)c2ccc(C(F)(F)F)cc2O)cc1` was tested. Which pIC50 (KG-1) did it give?
A: 5.84

Q: And the pIC50 (HL-60)?
A: 5.99

Q: Which results are given for `Cc1ccc(O)c(C(=O)Nc2ccc(C#N)cc2)c1`?
A: pIC50 (KG-1): 5.47; pIC50 (HL-60): 5.41

Q: `N#Cc1ccc(NC(=O)c2cc(C(F)(F)F)ccc2O)cc1` was tested. Which pIC50 (KG-1) did it give?
A: 5.32

Q: And the pIC50 (HL-60)?
A: 5.51

Q: What does the source list for `N#Cc1ccc(NC(=O)c2cc(F)ccc2O)cc1`?
A: pIC50 (KG-1): 5.57; pIC50 (HL-60): 5.85

Q: How did the pIC50 (KG-1) turn out when `N#Cc1ccc(Nc2n[nH]c3ccccc23)cc1` was run?
A: < 5.00

Q: What about the pIC50 (HL-60) of the same compound?
A: < 5.00

Q: What does the source list for `COc1cccc(C(=O)Nc2ccc(C#N)cc2)c1O`?
A: pIC50 (KG-1): < 5.00; pIC50 (HL-60): < 5.00

Q: How did the pIC50 (KG-1) turn out when `N#Cc1ccc(NC(=O)c2cccc(Br)c2O)cc1` was run?
A: 5.49

Q: What about the pIC50 (HL-60) of the same compound?
A: 5.54

Q: Which results are given for `COc1cc2ccccc2cc1C(=O)Nc1ccc(C#N)cc1`?
A: pIC50 (KG-1): < 5.00; pIC50 (HL-60): < 5.00
